Source: ChEMBL document CHEMBL1148412, “Discovery of a new class of anilinoquinazoline inhibitors with high affinity and specificity for the tyrosine kinase domain of c-Src” (J Med Chem, 2004)
Converted amounts (≈) assume the structure as drawn.

Experiments:
[1] = Solubility was determined; type: physicochemical
[2] = pKa was determined; type: physicochemical
[3] = system: A549; assay: In vitro inhibitory concentration against proliferation of A459 cell line.; details: Homo sapiens
[4] = molecular target: Proto-oncogene tyrosine-protein kinase Src (Homo sapiens, UniProt P12931); assay: In vitro inhibitory concentration against src-tyrosine kinase
Proto-oncogene tyrosine-protein kinase Src, sequence (P12931 2-536 limits assumed): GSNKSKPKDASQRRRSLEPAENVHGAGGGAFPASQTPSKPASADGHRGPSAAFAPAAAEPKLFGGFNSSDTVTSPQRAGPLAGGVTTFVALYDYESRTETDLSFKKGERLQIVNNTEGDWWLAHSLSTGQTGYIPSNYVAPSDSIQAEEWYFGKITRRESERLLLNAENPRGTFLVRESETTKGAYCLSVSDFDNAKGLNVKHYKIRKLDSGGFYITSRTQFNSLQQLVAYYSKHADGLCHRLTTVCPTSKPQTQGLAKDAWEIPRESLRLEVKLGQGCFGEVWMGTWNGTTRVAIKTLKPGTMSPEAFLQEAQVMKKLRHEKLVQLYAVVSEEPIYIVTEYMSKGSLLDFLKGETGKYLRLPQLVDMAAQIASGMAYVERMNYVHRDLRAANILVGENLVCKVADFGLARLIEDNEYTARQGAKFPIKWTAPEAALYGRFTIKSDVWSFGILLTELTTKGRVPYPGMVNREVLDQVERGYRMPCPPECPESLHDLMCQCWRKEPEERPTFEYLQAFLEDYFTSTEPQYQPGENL

[5] = species: Rattus norvegicus; assay: Percentage in free rat serum was determined; type: ADME, organism-based
[6] = molecular target: Vascular endothelial growth factor receptor 2 (Homo sapiens, UniProt P35968); assay: In vitro inhibitory concentration against VEGF receptor 2.
Vascular endothelial growth factor receptor 2, sequence (P35968 whole entry): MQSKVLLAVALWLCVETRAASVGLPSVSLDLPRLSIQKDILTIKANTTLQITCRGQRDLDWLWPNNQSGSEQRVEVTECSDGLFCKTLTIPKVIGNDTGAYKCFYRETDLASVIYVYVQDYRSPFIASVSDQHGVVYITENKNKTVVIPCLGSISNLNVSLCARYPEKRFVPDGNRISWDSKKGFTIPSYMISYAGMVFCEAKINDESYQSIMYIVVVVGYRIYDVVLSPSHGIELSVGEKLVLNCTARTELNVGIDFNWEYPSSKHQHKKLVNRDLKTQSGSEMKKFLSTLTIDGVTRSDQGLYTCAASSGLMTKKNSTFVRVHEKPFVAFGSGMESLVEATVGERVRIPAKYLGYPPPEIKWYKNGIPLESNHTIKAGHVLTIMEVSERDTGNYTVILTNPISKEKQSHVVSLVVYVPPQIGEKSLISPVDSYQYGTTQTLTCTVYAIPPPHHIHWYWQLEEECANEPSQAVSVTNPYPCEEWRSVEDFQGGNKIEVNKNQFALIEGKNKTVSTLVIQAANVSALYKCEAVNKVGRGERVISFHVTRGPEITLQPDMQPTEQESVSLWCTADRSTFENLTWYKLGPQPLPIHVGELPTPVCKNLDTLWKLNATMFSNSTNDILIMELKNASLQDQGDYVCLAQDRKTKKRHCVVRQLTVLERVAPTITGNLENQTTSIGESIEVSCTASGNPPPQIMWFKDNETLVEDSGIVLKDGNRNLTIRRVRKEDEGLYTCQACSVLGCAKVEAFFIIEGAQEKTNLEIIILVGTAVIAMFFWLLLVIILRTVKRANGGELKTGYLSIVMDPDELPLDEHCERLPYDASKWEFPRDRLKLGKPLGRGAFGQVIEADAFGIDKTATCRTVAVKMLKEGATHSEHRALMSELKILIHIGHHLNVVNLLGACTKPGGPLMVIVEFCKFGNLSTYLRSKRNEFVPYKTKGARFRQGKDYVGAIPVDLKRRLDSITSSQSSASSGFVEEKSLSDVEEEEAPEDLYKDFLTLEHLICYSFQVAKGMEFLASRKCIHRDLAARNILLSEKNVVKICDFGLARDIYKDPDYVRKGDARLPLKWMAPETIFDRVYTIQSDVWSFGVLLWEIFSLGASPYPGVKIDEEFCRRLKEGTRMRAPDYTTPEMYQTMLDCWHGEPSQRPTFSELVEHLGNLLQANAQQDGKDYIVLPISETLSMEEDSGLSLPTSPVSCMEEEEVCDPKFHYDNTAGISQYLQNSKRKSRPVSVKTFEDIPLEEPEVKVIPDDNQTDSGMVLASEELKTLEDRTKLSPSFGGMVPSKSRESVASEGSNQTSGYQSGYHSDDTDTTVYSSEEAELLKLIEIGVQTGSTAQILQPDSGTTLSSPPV
Summary of the method: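 KDR kinase selectivity assay, using a previously reported method. IC50 is the mean of at least three independent dose-response curves.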

[7] = molecular target: Fibroblast growth factor receptor 1 (Homo sapiens, UniProt P11362); assay: In vitro inhibition of Fibroblast growth factor receptor (FTK)
Fibroblast growth factor receptor 1, sequence (P11362 whole entry): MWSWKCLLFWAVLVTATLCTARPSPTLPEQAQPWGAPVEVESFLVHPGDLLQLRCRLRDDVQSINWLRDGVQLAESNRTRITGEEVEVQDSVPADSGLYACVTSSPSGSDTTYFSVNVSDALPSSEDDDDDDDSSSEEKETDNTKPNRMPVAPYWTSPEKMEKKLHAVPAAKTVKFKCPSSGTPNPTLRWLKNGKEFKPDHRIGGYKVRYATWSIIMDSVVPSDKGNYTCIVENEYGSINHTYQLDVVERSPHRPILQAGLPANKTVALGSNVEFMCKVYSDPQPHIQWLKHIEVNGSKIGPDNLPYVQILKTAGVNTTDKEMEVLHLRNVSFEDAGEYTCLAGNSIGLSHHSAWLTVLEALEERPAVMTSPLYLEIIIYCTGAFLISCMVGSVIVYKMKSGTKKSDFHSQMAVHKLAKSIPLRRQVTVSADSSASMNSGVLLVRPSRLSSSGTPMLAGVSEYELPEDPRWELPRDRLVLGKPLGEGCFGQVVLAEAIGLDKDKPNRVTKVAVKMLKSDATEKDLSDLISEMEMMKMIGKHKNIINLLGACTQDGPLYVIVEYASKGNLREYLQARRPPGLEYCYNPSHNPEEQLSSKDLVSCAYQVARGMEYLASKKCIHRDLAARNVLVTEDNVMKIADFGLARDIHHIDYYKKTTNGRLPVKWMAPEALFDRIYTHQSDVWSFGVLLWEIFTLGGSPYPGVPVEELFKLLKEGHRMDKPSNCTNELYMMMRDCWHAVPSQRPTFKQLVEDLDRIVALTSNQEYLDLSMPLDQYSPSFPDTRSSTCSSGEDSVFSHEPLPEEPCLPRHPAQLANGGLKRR

[8] = Vdss in rat i.v. at 2 mg/kg concentration; type: ADME, organism-based; design: dose 2 mg/kg, route intravenous; details: in vivo, iv, read-out: Vdss
Summary of the method: (§1)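 Single-dose rat pharmacokinetics: intravenous 2 mg/kg in 25% (w/v) hydroxypropyl-β-cyclodextrin/Sorenson's phosphate buffer (pH 5.5), or oral 20 mg/kg. Oral parameters are Cmax, AUC0-∞ and 24 h blood level. Intravenous parameters are clearance, terminal half-life and Vdss. Bioavailability (F) is derived from the oral and intravenous arms.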

[9] = molecular target: Vascular endothelial growth factor receptor 1 (Homo sapiens, UniProt P17948); assay: Inhibition of Vascular endothelial growth factor receptor 1
Vascular endothelial growth factor receptor 1, sequence (P17948 whole entry): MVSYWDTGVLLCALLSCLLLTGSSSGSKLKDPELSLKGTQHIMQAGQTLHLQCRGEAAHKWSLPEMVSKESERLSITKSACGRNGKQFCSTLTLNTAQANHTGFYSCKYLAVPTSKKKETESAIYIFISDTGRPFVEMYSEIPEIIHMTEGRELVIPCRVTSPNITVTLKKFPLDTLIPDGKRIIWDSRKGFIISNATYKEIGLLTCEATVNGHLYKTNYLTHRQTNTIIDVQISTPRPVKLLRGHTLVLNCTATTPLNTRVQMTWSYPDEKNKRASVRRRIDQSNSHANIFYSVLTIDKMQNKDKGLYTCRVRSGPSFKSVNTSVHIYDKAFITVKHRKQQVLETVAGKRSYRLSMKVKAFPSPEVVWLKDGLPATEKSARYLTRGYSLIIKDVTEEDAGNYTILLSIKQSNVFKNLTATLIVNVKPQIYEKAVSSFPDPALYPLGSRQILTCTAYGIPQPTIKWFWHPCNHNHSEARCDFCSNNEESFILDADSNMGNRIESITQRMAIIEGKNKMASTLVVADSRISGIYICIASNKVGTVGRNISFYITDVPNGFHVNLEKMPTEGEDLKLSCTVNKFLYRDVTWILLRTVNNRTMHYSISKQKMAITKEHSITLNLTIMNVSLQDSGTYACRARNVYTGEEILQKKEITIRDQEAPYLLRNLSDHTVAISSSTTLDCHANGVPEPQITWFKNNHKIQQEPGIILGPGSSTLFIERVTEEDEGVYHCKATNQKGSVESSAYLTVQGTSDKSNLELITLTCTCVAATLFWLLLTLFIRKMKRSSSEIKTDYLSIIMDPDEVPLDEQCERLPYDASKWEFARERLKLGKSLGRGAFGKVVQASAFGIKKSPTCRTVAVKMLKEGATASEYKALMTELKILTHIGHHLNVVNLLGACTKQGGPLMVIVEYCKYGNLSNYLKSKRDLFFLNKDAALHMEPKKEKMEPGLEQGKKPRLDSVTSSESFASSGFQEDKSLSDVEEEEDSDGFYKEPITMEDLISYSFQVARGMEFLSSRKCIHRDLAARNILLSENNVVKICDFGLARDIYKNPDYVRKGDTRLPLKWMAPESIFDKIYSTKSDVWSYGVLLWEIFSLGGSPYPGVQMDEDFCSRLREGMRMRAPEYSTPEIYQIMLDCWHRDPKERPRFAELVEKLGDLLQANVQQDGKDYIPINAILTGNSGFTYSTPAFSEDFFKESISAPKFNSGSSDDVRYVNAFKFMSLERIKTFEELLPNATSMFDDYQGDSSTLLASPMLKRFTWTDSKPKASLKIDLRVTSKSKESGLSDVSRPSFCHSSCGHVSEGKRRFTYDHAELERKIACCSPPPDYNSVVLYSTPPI

[10] = Bioavailability in rat (dose 20 mg/kg p.o.); details: in vivo, po
[11] = Cmax in rat p.o. at 20 mg/kg concentration; type: ADME, organism-based; design: dose 20 mg/kg, route oral; details: in vivo, po; summary of the method: as §1
[12] = Cl in rat i.v. at 2 mg/kg concentration; type: ADME, organism-based; design: dose 2 mg/kg, route intravenous; details: in vivo, iv; summary of the method: as §1
[13] = C24h in rat p.o. at 20 mg/kg concentration; type: ADME, organism-based; design: dose 20 mg/kg, route oral; details: in vivo, po, read-out: C24h; summary of the method: as §1
[14] = AUC in rat p.o. at 20 mg/kg concentration; type: ADME, organism-based; design: dose 20 mg/kg, route oral; details: plasma, po; summary of the method: as §1
[15] = molecular target: Angiopoietin-1 receptor (Homo sapiens, UniProt Q02763); assay: Inhibition of Tyrosine protein kinase receptor TIE-2
[16] = Half life in rat i.v. at 2 mg/kg concentration; type: ADME, organism-based; design: dose 2 mg/kg, route intravenous; details: in vivo, iv; summary of the method: as §1
[17] = Total body clearance in rat i.v. at 2 mg/kg concentration; type: ADME, organism-based; design: dose 2 mg/kg, route intravenous; details: in vivo, iv; summary of the method: as §1

| Compound | IC50 [3] | IC50 [4] | IC50 [6] | further results |
| --- | --- | --- | --- | --- |
| COc1cccc(Nc2ncnc3cc(OC)c(OC)cc23)c1 |  | 253 nM |  |  |
| COc1cc2c(Nc3cccc4c3OCCO4)ncnc2cc1OCCCN1CCOCC1 |  | 370 nM |  |  |
| COc1cc2c(Nc3cccc4cc[nH]c34)ncnc2cc1OCCCN1CCOCC1 |  | 260 nM |  |  |
| COc1cc2c(Nc3cccc4c3OC(F)(F)O4)ncnc2cc1OCCCN1CCOCC1 |  | 270 nM |  |  |
| COc1ccccc1Nc1ncnc2cc(OCCCN3CCOCC3)c(OC)cc12 |  | 560 nM |  |  |
| CCOc1ccc(Cl)c(Nc2ncnc3cc(OCCCN4CCOCC4)c(OC)cc23)c1 |  | 963 nM |  |  |
| COc1ccc(Nc2ncnc3cc(OCCCN4CCOCC4)c(OC)cc23)cc1 |  | 477 nM |  |  |
| COc1cc2ncnc(Nc3c(Cl)ccc4c3OCO4)c2cc1OCCCN1CCOCC1 | 1200 nM | 50 nM | 73800 nM |  |
| COc1cc2c(Nc3ccc4c(c3)OCO4)ncnc2cc1OCCCN1CCOCC1 |  | 760 nM |  |  |
| COc1cc2c(Nc3cccc4c3OCC4)ncnc2cc1OCCCN1CCOCC1 |  | 433 nM |  |  |
| COc1cc2c(Nc3c(Cl)ccc4c3OCO4)ncnc2cc1OCC1CCN(C)CC1 | 260 nM |  | 15600 nM | IC50 [7]: > 100000 nM; Vd [8]: 17 L/kg; IC50 [9]: > 100000 nM; bioavailability [10]: 37%; solubility ([1]; read-out: S): > 3300 µM; pKa [2]: 9.4; Cmax [11]: 910 nM; clearance [17]: 49 mL/min/kg; concentration at 24 h [13]: 60 nM; Activity [5]: 9.8%; AUC [14]: 2500 ng·h/mL; half-life [16]: 5.7 h |
| COc1cc2c(Nc3cccc4[nH]ccc34)ncnc2cc1OCCCN1CCOCC1 |  | 177 nM |  |  |

Further lines, with some results ahead:

| IC50 [3] | IC50 [4] | IC50 [6] | Compound | further results |
| --- | --- | --- | --- | --- |
| 230 nM | 10 nM | 77000 nM | COc1cc2c(Nc3c(Cl)ccc4c3OCO4)ncnc2cc1OCc1ccnc(C#N)c1 | solubility [1]: 10 µM (≈ 4.62 µg/mL); pKa [2]: 4.9; Activity [5]: 1.6% |
| 310 nM | 10 nM | 1180 nM | COc1ccc(Cl)c(Nc2ncnc3cc(OCCCN4CCOCC4)c(OC)cc23)c1 |  |
| 210 nM | 14 nM | 4960 nM | COc1cc2c(Nc3cccc4c3OCO4)ncnc2cc1OCCCN1CCOCC1 |  |
| 1050 nM | 37 nM | 1110 nM | COc1cccc(Nc2ncnc3cc(OCCCN4CCOCC4)c(OC)cc23)c1 |  |
|  | 16 nM | 250 nM | COc1cc2c(Nc3cccc4occc34)ncnc2cc1OCCCN1CCOCC1 |  |
| 130 nM | < 4 nM | 2170 nM | COc1cc2c(Nc3c(Cl)ccc4c3OCO4)ncnc2cc1OCCCN1CCCCC1 | IC50 [7]: > 100000 nM; Vd [8]: 14.4 L/kg; IC50 [9]: > 100000 nM; bioavailability [10]: 86%; solubility ([1]; read-out: S): > 2000 µM; pKa [2]: 9.7; Cmax [11]: 2960 nM; clearance [12]: 36 mL/min/kg; concentration at 24 h [13]: 80 nM; Activity [5]: 13.7%; AUC [14]: 7900 ng·h/mL; IC50 [15]: 11300 nM; half-life [16]: 5.8 h |
| 980 nM | 20 nM | 2320 nM | COc1cc2c(Nc3cccc4c(Cl)c[nH]c34)ncnc2cc1OCCCN1CCOCC1 |  |
| 670 nM | 10 nM | 91300 nM | Clc1ccc2c(c1Nc1ncnc3cc(OCCCN4CCOCC4)ccc13)OCO2 |  |
| 180 nM | < 4 nM | 17000 nM | COc1cc2c(Nc3c(Cl)ccc4c3OCO4)ncnc2cc1OCCCN1CCOCC1 | IC50 [7]: > 100000 nM; IC50 [9]: > 100000 nM; solubility ([1]; read-out: S): 71 µM (≈ 33.6 µg/mL); pKa [2]: 7.2; Activity [5]: 10.5%; IC50 [15]: 17100 nM |
| 230 nM | 10 nM | 1230 nM | COc1cc2c(Nc3c(Cl)ccc4occc34)ncnc2cc1OCCCN1CCOCC1 |  |
| 260 nM | 10 nM | 1380 nM | COc1cc2c(Nc3c(Cl)ccc4ccoc34)ncnc2cc1OCCCN1CCOCC1 |  |
| 140 nM | < 4 nM | 42600 nM | COc1cc2c(Nc3c(Br)ccc4c3OCO4)ncnc2cc1OCCCN1CCOCC1 |  |
|  | 30 nM | 410 nM | COc1cc2c(Nc3cccc4ccoc34)ncnc2cc1OCCCN1CCOCC1 |  |
|  | < 4 nM | 100 nM | COc1cc2c(Nc3cccc4c(Cl)coc34)ncnc2cc1OCCCN1CCOCC1 |  |
| 450 nM | 28 nM | 8160 nM | COc1cc2c(Nc3c(F)ccc4c3OCO4)ncnc2cc1OCCCN1CCOCC1 |  |
|  | 40 nM | 420 nM | COc1cc2c(Nc3cccc4c3ccn4C)ncnc2cc1OCCCN1CCOCC1 |  |
